The test system of test [1] is JNK activation in WT-ZAK-transfected HEK-293T cells. Put plainly: Western blotting of phospho-JNK. Type of test: cell-based, human. The following applies: H2O2 1 mM, 30 min. Put shortly:
(§1)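 HEK-293T cells stably expressing FLAG-ZAK came from retroviral infection and hygromycin selection. They grew 24 h in DMEM/10% FBS, then were serum-starved 24 h and treated at 37 °C. Cells were sonicated in PBS with protease and phosphatase inhibitors. For blotting, 30 μg soluble lysate went on SDS-PAGE and nitrocellulose, blocked in 5% milk/TBST, with primary antibodies (1:2000, 16 h, 4 °C) and IRDye secondaries (1:10,000, 1 h). Read-out: infrared-scanned phospho-JNK, normalized.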

Test [2] concerns JNK activation in C22A-ZAK-transfected HEK-293T cells. Put plainly: Western blotting of phospho-JNK. Type of test: cell-based, human. The following applies: H2O2 1 mM, 30 min. Put shortly:
as §1

Test [3] concerns the target T1, WT-ZAK and C22A-ZAK (Homo sapiens, UniProt Q9NYL2). The test is described as follows: gel-based ABPP, HNEyne labelling in proteomes. Type of test: binding. Conditions: 10 μM HNEyne, 1 hour, HEK-293T lysate.
The target in test [4] is T1, WT-ZAK and C22A-ZAK. Put plainly: gel-based ABPP, HNEyne labelling in living cells. Type of test: cell-based. Conditions: 5 μM HNEyne, 1 hour, 37°C.

Each structure is given as a SMILES string.

The results in this text go back to publication PMC3901407 (Nature methods, 2013).

T1 sequence (Q9NYL2 1-455 isoform Q9NYL2-2, stated change not applied): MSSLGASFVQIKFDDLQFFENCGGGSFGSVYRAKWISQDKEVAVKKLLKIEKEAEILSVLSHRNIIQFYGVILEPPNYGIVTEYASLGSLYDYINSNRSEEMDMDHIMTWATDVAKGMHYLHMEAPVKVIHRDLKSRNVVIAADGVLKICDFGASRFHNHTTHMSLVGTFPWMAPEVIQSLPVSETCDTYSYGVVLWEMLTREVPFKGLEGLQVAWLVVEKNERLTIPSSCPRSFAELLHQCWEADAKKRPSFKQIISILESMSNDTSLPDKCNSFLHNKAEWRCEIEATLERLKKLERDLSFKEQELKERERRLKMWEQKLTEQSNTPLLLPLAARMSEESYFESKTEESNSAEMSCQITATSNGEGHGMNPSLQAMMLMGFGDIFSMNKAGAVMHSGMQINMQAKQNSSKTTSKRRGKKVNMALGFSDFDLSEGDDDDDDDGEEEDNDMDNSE

`OO` [H2O2]: the “JNK activity after H2O2” value in test [1] and in test [2] was “stimulated JNK activity” in each case.
In the case of `C#CCCCC(O)C=CC=O` (stereo not shown) [HNEyne], the “direct labeling of ZAK by HNEyne in vitro” value at WT-ZAK and C22A-ZAK [3] was “direct labeling of WT-, but not the C22A-ZAK mutant”. Besides, the “direct labeling of ZAK by HNEyne in living cells” value on WT-ZAK and C22A-ZAK [4] is “direct labeling of WT-, but not the C22A-ZAK mutant”.
